According to ChEMBL document CHEMBL1140947, “Enantioselectivity in cardioprotection induced by (S)- (-)-2,2-dimethyl-N-(4'-acetamido-benzyl)-4-spiromorpholone-chromane” (2009):

Experiments:
Assay type in all cases: functional, Heart
Conditions in all cases: route intraperitoneal
Rattus norvegicus [1] = assay: Cardioprotective effect in Langendorff perfused Wistar rat hearts assessed as ischemic damage measured by rate-pressure product-120 at 40 mg/kg, ip
Method in brief: (§1)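 Rats pretreated intraperitoneally (test agents 40 mg/kg; reference agents 40 or 1 mg/kg); hearts isolated and Langendorff-perfused through an ischemia-reperfusion cycle. Rate-pressure product at 120 min reperfusion expressed as % of the last preischemic minute. After reperfusion, TTC staining of left ventricle (necrotic white/pale pink, healthy red); injured area given as % of total area. Mean ± SE, n = 4-6 experiments.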

Rattus norvegicus [2] = assay: Cardioprotective effect in Langendorff perfused Wistar rat hearts assessed as ratio for ischemic injured area to total area at 40 mg/kg, ip; method in brief: as §1
Rattus norvegicus [3] = assay: Cardioprotective effect in Langendorff perfused Wistar rat hearts assessed as ischemic damage measured by rate-pressure product-120 at 1 mg/kg, ip; method in brief: as §1
Rattus norvegicus [4] = assay: Cardioprotective effect in Langendorff perfused Wistar rat hearts assessed as ratio for ischemic injured area to total area at 1 mg/kg, ip; method in brief: as §1

Row | Structure (SMILES) | Activity (Rattus norvegicus [1]) | Activity (Rattus norvegicus [2]) | Activity (Rattus norvegicus [3]) | Activity (Rattus norvegicus [4])
1 | CC(=O)Nc1ccc(CN2C[C@]3(CC(C)(C)Oc4ccccc43)OCC2=O)cc1 | 27% | 35% | – | –
2 | CC(=O)Nc1ccc(CN2CC3(CC(C)(C)Oc4ccccc43)OCC2=O)cc1 (racemic) | 59% | 22% | – | –
3 | CC1=Nc2ccc(Cl)cc2S(=O)(=O)N1 [DIAZOXIDE] | 45% | 25% | – | –
4 | CC(=O)Nc1ccc(CN2C[C@@]3(CC(C)(C)Oc4ccccc43)OCC2=O)cc1 | 64% | 16% | – | –
5 | CC1(C)Oc2ccc(C#N)cc2C(N2CCCC2=O)C1O (stereo not given) [CROMAKALIM] | – | – | 86% | 23%
